Source: ChEMBL document CHEMBL1156859, “Novel bis-2,2,6,6-tetramethylpiperidine (bis-TMP) and bis-mecamylamine antagonists at neuronal nicotinic receptors mediating nicotine-evoked dopamine release” (Bioorg Med Chem Lett, 2010)

How the values were obtained:
Format in all cases: functional
[1] = Antagonist activity at nicotinic acetylcholine receptor in rat striatal slices assessed as inhibition of S-(-)-nicotine-induced [3H]dopamine release at 100 nM relative to control
Outline: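 Probe assay on superfused rat striatal slices: 100 nM analog against 10 μM S-(−)-nicotine-evoked [3H]DA release. Inhibition is expressed as a percentage of the nicotine response without analog, i.e. the fractional release evoked under control conditions. Each value comes from at least 3 independent experiments, each in duplicate (n = 3 rats/analog).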

[2] = Antagonist activity at nicotinic acetylcholine receptor in rat striatal slices assessed as inhibition of S-(-)-nicotine-induced [3H]dopamine release relative to control
Outline: (§1)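 Superfused rat striatal slices were stimulated with 10 μM S-(−)-nicotine, with analog present across 1 nM to 10 μM. Evoked [3H]DA overflow was expressed as a percent of tissue [3H] content and compared with nicotine alone. IC50 and Imax came from iterative nonlinear least-squares curve fitting, using 4-6 independent experiments.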

[3] = Antagonist activity at nicotinic acetylcholine receptor in rat striatal slices assessed as inhibition of S-(-)-nicotine-induced [3H]dopamine release; outline: as §1

SMILES | inhibition at 0.1 µM [1] [%] | Imax [2] [%] | IC50 [3] [nM]
CC1(C)CCCC(C)(C)N1CCCCCCCCN1C(C)(C)CCCC1(C)C | 18 | – | –
Cc1ccc[n+](CCCC#Cc2cc(C#CCCC[n+]3cccc(C)c3)cc(C#CCCC[n+]3cccc(C)c3)c2)c1.[Br-].[Br-].[Br-] | 40 | 67 | 0.2
CN(CCCC#Cc1cc(C#CCCCN(C)[C@@]2(C)[C@@H]3CC[C@@H](C3)C2(C)C)cc(C#CCCCN(C)[C@@]2(C)[C@@H]3CC[C@@H](C3)C2(C)C)c1)[C@@]1(C)[C@@H]2CC[C@@H](C2)C1(C)C | 73 | 62 | 107
CN(CCCCCCCCCCCN(C)[C@@]1(C)[C@@H]2CC[C@@H](C2)C1(C)C)[C@@]1(C)[C@@H]2CC[C@@H](C2)C1(C)C | 35 | 90 | 319
CN(CCCCCCCCCCCCCN(C)[C@@]1(C)[C@@H]2CC[C@@H](C2)C1(C)C)[C@@]1(C)[C@@H]2CC[C@@H](C2)C1(C)C | 52 | 83 | 46
Cc1ccc[n+](CCCCCCCCCCCC[n+]2cccc(C)c2)c1.[Br-].[Br-] | – | 78 | 2
CC1(C)CCCC(C)(C)N1CCCCCCCCCCCCCN1C(C)(C)CCCC1(C)C | 56 | 87 | 2.2
CC1(C)CCCC(C)(C)N1CCCCCCCCCCCN1C(C)(C)CCCC1(C)C | 22 | – | –
CC1(C)CCCC(C)(C)N1CCCCCCCCCCCCN1C(C)(C)CCCC1(C)C | 36 | – | –
CC1(C)CCCC(C)(C)N1CCCCCCCCCCN1C(C)(C)CCCC1(C)C | 5 | – | –
